Test [1] has as its system PC-3. Nature of the test: Growth inhibition of human PC3 cells after 24 hrs by trypan blue exclusion method. The settings on record: PC-3, 24 h. It counts as functional. Put shortly: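 PC-3 cells grown in phenol red-free IMEM with 10% FBS, 2 mM glutamine and penicillin/streptomycin at 37 °C, 5% CO2. Seeded in triplicate at 1.5 × 10⁴ cells/well. After 24 h, treated with DMSO vehicle or 1, 5, 15, 30 or 60 μM compound for 24 h. Cells trypsinized, stained with 0.4% trypan blue, and live and dead cells counted by hemocytometer. Mean ± SEM of three independent observations.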

In test [2] the test system is PC-3. Nature of the test: Increase in RASSF1A gene expression in human PC3 cells at 15 uM after 3 days hrs by RT-PCR. It counts as functional. Put shortly:
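PC-3 cells incubated 3 days with compound, then RNA extracted with TRIzol. 500 ng total RNA reverse-transcribed with random hexamers. RASSF1A amplified with previously described primers and conditions. Products run on 1.5% agarose and stained with ethidium bromide. Bands quantified by densitometry against untreated cells, with RASSF1A re-expression from the reference alkaloid set to 100%.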

Test [3] relates to PC-3. Kind of test: […] in RASSF1A gene expression in human PC3 cells at 15 uM after 3 days hrs by RT-PCR. The test is classed as functional, cell-based.
Test [4] has as its system PC-3. Kind of test: Decrease in DNA synthesis in human PC3 cells at 5 uM after 24 hrs by BrdU incorporation assay. It counts as functional, cell-based. The gist of the method:
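PC-3 cells were seeded at 2 × 10⁴ cells/well and exposed to 5 μM compound or DMSO for 24 h. BrdU incorporation was read by chemiluminescent cell proliferation ELISA on a luminometer. Background without anti-BrdU-peroxidase was subtracted and values were normalized to untreated control. Values are mean ± SEM.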

The target in test [5] is DNA (cytosine-5)-methyltransferase 1 (Homo sapiens) (UniProt P26358). Kind of test: Inhibition of DNA methyltransferase activity in human PC3 cells at 15 uM after 3 days. The test is classed as cell-based. The settings on record: PC-3. Put shortly:
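PC-3 cells in complete growth medium treated 3 days with compound, then harvested. Nuclear extracts prepared by kit protocol, and DNMT activity measured with a commercial DNMT activity kit against untreated cells. Mean of three independent experiments ± SEM.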

Activity calls are given as the source filed them. No cut-off for these calls is given here.

Sequence of DNA (cytosine-5)-methyltransferase 1 (Homo sapiens) (P26358 whole entry): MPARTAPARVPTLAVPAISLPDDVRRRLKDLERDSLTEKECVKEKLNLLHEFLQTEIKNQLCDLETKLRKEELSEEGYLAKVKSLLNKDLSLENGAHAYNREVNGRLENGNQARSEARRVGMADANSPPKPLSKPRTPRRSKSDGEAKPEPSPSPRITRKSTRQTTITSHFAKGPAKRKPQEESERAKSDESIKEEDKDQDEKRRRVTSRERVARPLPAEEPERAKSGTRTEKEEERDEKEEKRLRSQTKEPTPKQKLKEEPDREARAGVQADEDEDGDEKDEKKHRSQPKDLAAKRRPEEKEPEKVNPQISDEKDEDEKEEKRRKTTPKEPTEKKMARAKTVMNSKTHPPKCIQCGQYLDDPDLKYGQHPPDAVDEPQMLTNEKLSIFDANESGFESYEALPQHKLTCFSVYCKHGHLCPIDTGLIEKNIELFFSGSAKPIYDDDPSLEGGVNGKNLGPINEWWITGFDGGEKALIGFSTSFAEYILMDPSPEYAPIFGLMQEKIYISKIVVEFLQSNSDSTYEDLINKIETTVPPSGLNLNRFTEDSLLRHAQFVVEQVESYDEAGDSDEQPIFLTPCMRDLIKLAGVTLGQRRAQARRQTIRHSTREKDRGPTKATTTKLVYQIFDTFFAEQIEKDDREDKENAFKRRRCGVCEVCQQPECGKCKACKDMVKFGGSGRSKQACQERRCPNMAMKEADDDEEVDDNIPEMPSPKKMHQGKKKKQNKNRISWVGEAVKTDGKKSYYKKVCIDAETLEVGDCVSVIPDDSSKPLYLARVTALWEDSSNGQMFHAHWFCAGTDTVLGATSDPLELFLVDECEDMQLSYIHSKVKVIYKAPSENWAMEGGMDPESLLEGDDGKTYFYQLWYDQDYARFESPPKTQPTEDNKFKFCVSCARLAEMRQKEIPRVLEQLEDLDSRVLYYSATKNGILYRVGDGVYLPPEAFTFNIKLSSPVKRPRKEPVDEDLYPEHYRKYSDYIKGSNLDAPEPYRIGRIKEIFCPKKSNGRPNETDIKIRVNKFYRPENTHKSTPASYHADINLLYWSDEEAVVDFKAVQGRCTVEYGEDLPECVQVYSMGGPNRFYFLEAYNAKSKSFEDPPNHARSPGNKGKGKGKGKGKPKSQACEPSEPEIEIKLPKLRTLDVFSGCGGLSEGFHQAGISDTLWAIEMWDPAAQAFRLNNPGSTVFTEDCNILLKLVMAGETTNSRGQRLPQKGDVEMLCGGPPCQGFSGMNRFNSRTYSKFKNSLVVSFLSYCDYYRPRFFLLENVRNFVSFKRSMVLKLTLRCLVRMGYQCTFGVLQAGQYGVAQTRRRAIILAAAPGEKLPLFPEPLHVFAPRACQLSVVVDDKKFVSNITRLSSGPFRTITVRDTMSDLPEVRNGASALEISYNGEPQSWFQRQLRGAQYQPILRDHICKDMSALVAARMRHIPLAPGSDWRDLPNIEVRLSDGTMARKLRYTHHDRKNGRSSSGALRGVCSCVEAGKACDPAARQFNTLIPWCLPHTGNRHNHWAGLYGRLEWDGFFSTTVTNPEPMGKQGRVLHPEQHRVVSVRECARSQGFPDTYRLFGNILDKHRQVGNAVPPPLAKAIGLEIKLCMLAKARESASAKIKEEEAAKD

By GI50 is commonly meant the concentration giving 50% growth inhibition. Lower therefore signals greater sensitivity of the cells. Turning to `COc1ccc2c(c1)[nH]c1cc(OCc3ccccc3)c(C)cc12`, halving of growth with PC-3 [1] (GI50) required 48.9 µM. Moreover, the outcome in the test on PC-3 [2] and in the test on PC-3 [3] was inactive.

`COc1ccc2c(c1)[nH]c1cc(OS(=O)(=O)c3cccc4c(N(C)C)cccc34)c(C)cc12` registered a GI50 with PC-3 [1] of 22.9 µM. The outcome in the test with PC-3 [2] and in the test on PC-3 [3] was inactive.

Consider `COc1ccc2c(c1)[nH]c1c(C)c(OCc3ccccc3)ccc12`, for which it took 17.6 µM to inhibit growth in the test on PC-3 [1] by half (GI50). The result (in the test with PC-3 [4]; in test [5]) was Active. In addition, in the test on PC-3 [2], the Activity stood at 50%.

For `COc1ccc2c(c1)[nH]c1cc(O)c(C)cc12`, growth in the test on PC-3 [1] was halved (GI50) at 15.3 µM. In addition, the outcome (with PC-3 [4]; in test [5]) was Active.

The compound `COc1ccc2c(c1)[nH]c1c(C)c(O)ccc12` showed a GI50 in the test with PC-3 [1] of 18.7 µM. For the same compound, the outcome in test [5] was Active.

Source of the values: ChEMBL document CHEMBL1157638, “Fluorescent epigenetic small molecule induces expression of the tumor suppressor ras-association domain family 1A and inhibits human prostate xenograft” (J Med Chem, 2010).
